# Measured values taken from ChEMBL document CHEMBL1150225, “Cytotoxic cholestane glycosides from the bulbs of Ornithogalum saundersiae” (J Nat Prod, 2001).
# What was measured:
# SF-268 = assay: Cytotoxicity against human SF268 cells; assay type: functional
# EKVX = assay: Cytotoxicity against human EKVX cells; assay type: functional
# SK-OV-3 = assay: Cytotoxicity against human SKOV3 cells; assay type: functional
# U-251 = assay: Cytotoxicity against human U251 cells; assay type: functional
# MOLT-4 = assay: Cytotoxicity against human MOLT4 cells; assay type: functional
# ACHN = assay: Cytotoxicity against human ACHN cells; assay type: functional
# SNB-75 = assay: Cytotoxicity against human SNB75 cells; assay type: functional
# NCI-H322M = assay: Cytotoxicity against human NCI-H322M cells; assay type: functional
# NCI-H522 = assay: Cytotoxicity against human NCI-H522 cells; assay type: functional
# UACC-62 = assay: Cytotoxicity against human UACC62 cells; assay type: functional
# RXF 393 = assay: Cytotoxicity against human RXF393 cells; assay type: functional
# MDA-MB-231 = assay: Cytotoxicity against human MDA-MB-231 cells; assay type: functional
# UO-31 = assay: Cytotoxicity against human UO31 cells; assay type: functional
# OVCAR-5 = assay: Cytotoxicity against human OVCAR5 cells; assay type: functional
# BT-549 = assay: Cytotoxicity against human BT549 cells; assay type: functional
# NCI-H23 = assay: Cytotoxicity against human NCI-H23 cells; assay type: functional
# MCF7 = assay: Cytotoxicity against human MCF7 cells; assay type: functional
# HOP-92 = assay: Cytotoxicity against human HOP92 cells; assay type: functional
# OVCAR-8 = assay: Cytotoxicity against human OVCAR8 cells; assay type: functional
# SR = assay: Cytotoxicity against human SR cells; assay type: functional
# 786-0 = assay: Cytotoxicity against human 786-0 cells; assay type: functional
# SK-MEL-5 = assay: Cytotoxicity against human SK-MEL-5 cells; assay type: functional
# SF-539 = assay: Cytotoxicity against human SF539 cells; assay type: functional
# HL-60 = assay: Cytotoxicity against human HL60 cells after 72 hrs by MTT assay; assay type: functional, cell-based; details: HL-60, 72 h
# Method in brief: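 HL-60 leukemia cells kept in RPMI 1640 with 10% fetal bovine serum, L-glutamine, 100 units/mL penicillin and 100 μg/mL streptomycin. Cells at 3 × 10^4 cells/mL exposed continuously to compound for 72 h. Growth read by MTT reduction. IC50 (50% inhibition) calculated from each compound's dose–response curve.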
# M14 = assay: Cytotoxicity against human M14 cells; assay type: functional
# SF-295 = assay: Cytotoxicity against human SF295 cells; assay type: functional
# DU-145 = assay: Cytotoxicity against human DU145 cells; assay type: functional
# SW-620 = assay: Cytotoxicity against human SW620 cells; assay type: functional
# A549 = assay: Cytotoxicity against human A549 cells; assay type: functional
# HOP-62 = assay: Cytotoxicity against human HOP62 cells; assay type: functional
# [1] = read-out: pLC50 (the source's name) (converted)
smiles,measurement,setting,value
COc1ccc(C(=O)O[C@H]2[C@H](O[C@@H]3[C@@H](OC(C)=O)[C@H](O[C@H]4C[C@H]5[C@@H]6CC=C7C[C@@H](O)CC[C@]7(C)[C@H]6CC[C@]5(C)[C@@]4(O)[C@H](C)C(=O)CCC(C)C)OC[C@@H]3O)OC[C@@H](O)[C@@H]2O)cc1,CC50,SF-268; [1],7410 nM
same,TGI,SF-268; read-out: pTGI (converted),851 nM
same,GI50,EKVX,0.182 nM
same,CC50,EKVX; [1],6610 nM
same,TGI,EKVX; read-out: pTGI (converted),550 nM
same,GI50,SK-OV-3,3.98 nM
same,CC50,SK-OV-3; [1],10000 nM
same,TGI,SK-OV-3; read-out: pTGI (converted),1200 nM
same,GI50,U-251,0.0257 nM
same,CC50,U-251; [1],2510 nM
same,TGI,U-251; read-out: pTGI (converted),51.3 nM
same,GI50,MOLT-4,0.0977 nM
same,CC50,MOLT-4; [1],457 nM
same,TGI,MOLT-4; read-out: pTGI (converted),11 nM
same,GI50,ACHN,7.94 nM
same,CC50,ACHN; [1],7240 nM
same,TGI,ACHN; read-out: pTGI (converted),2190 nM
same,GI50,SNB-75,0.0417 nM
same,CC50,SNB-75; [1],3020 nM
same,TGI,SNB-75; read-out: pTGI (converted),3.24 nM
same,GI50,NCI-H322M,26.9 nM
same,CC50,NCI-H322M; [1],5010 nM
same,TGI,NCI-H322M; read-out: pTGI (converted),1290 nM
same,GI50,NCI-H522,0.363 nM
same,CC50,NCI-H522; [1],324 nM
same,TGI,NCI-H522; read-out: pTGI (converted),5.37 nM
same,GI50,UACC-62,0.309 nM
same,CC50,UACC-62; [1],3.63 nM
same,TGI,UACC-62; read-out: pTGI (converted),1.29 nM
same,GI50,RXF 393,0.0708 nM
same,CC50,RXF 393; [1],407 nM
same,TGI,RXF 393; read-out: pTGI (converted),18.2 nM
same,GI50,MDA-MB-231,19.1 nM
same,CC50,MDA-MB-231; [1],5370 nM
same,TGI,MDA-MB-231; read-out: pTGI (converted),1290 nM
same,GI50,UO-31,0.617 nM
same,CC50,UO-31; [1],30.2 nM
same,TGI,UO-31; read-out: pTGI (converted),1.41 nM
same,GI50,OVCAR-5,50.1 nM
same,CC50,OVCAR-5; [1],5890 nM
same,TGI,OVCAR-5; read-out: pTGI (converted),2000 nM
same,GI50,BT-549,1.82 nM
same,CC50,BT-549; [1],4570 nM
same,TGI,BT-549; read-out: pTGI (converted),1700 nM
same,GI50,NCI-H23,0.363 nM
same,CC50,NCI-H23; [1],1290 nM
same,TGI,NCI-H23; read-out: pTGI (converted),110 nM
same,GI50,MCF7,0.813 nM
same,CC50,MCF7; [1],3630 nM
same,TGI,MCF7; read-out: pTGI (converted),1200 nM
same,GI50,HOP-92,1.1 nM
same,CC50,HOP-92; [1],3020 nM
same,TGI,HOP-92; read-out: pTGI (converted),32.4 nM
same,GI50,OVCAR-8,15.1 nM
same,CC50,OVCAR-8; [1],5370 nM
same,TGI,OVCAR-8; read-out: pTGI (converted),1580 nM
same,GI50,SR,0.12 nM
same,CC50,SR; [1],6310 nM
same,TGI,SR; read-out: pTGI (converted),129 nM
same,GI50,786-0,0.0617 nM
same,CC50,786-0; [1],3470 nM
same,TGI,786-0; read-out: pTGI (converted),1200 nM
same,GI50,SK-MEL-5,0.759 nM
same,CC50,SK-MEL-5; [1],282 nM
same,TGI,SK-MEL-5; read-out: pTGI (converted),43.6 nM
same,GI50,SF-539,0.1 nM
same,CC50,SF-539; [1],182 nM
same,TGI,SF-539; read-out: pTGI (converted),4.47 nM
same,GI50,HL-60,0.0347 nM
same,IC50,HL-60,0.25 nM
same,TGI,HL-60; read-out: pTGI (converted),182 nM
same,GI50,M14,0.269 nM
same,CC50,M14; [1],51.3 nM
same,TGI,M14; read-out: pTGI (converted),0.955 nM
same,GI50,SF-295,0.0479 nM
same,CC50,SF-295; [1],30.2 nM
same,TGI,SF-295; read-out: pTGI (converted),2.29 nM
same,GI50,DU-145,3.71 nM
same,CC50,DU-145; [1],4270 nM
same,TGI,DU-145; read-out: pTGI (converted),1510 nM
same,GI50,SW-620,0.129 nM
same,CC50,SW-620; [1],21.9 nM
same,TGI,SW-620; read-out: pTGI (converted),0.549 nM
same,GI50,A549,0.457 nM
same,CC50,A549; [1],8130 nM
same,TGI,A549; read-out: pTGI (converted),2090 nM
same,GI50,HOP-62,0.159 nM
same,CC50,HOP-62; [1],129 nM
same,TGI,HOP-62; read-out: pTGI (converted),2 nM
